7 molecules from ChEMBL document CHEMBL1154117, “Synthesis and evaluation of a novel series of quinoline derivatives with immunosuppressive activity” (Bioorg Med Chem, 2009) can be followed below.

The nature of data set [1]: Immunosuppressive activity in BALB/c mouse splenocytes assessed as inhibition of concanavalin A-induced cell proliferation at 30 uM after 48 hrs by MTT assay. Particulars: Splenocyte. The class given is functional. Summed up: (§1)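 Spleen cells (5 × 10⁵) from male BALB/c mice aged 6–8 weeks, erythrocytes lysed, stimulated with ConA 5 μg/mL in RPMI-1640/10% FBS. Compounds diluted from DMSO stock. ConA-stimulated cells used as control. Proliferation read by MTT added 4 h before end of culture, SDS/DMF lysis for 6 h, absorbance at 570 nm.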
(In general: Tetrazolium assays rely on reduction of a dye to a coloured formazan, in cell work by metabolically active cells.)

A short description of data set [2]: Immunosuppressive activity in BALB/c mouse splenocytes assessed as inhibition of concanavalin A-induced cell proliferation at 100 uM after 48 hrs by MTT assay. The class given is functional. Particulars: Splenocyte. The procedure, abridged:
as §1

Data set [3] relates to T-cell. The experiment in a line: Immunosuppressive activity against concanavalin A-induced BALB/c mouse splenocytes assessed as T-cells activation at 3 uM after 24 hrs by FACS assay. The class given is functional. Summed up:
(§2)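 Male BALB/c splenocytes (6–8 weeks), 5 × 10⁵, stimulated with ConA 5 μg/mL, with or without compound. After 24 h, cells washed twice in cold PBS and stained with CD25-FITC and CD4-APC for 30 min at 4 °C. Washed again and analysed by flow cytometry as the CD4+CD25+/CD4+ percentage.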

The subject of data set [4] is T-cell. The experiment in a line: Immunosuppressive activity against concanavalin A-induced BALB/c mouse splenocytes assessed as T-cells activation at 10 uM after 24 hrs by FACS assay. Type of data set: functional. The procedure, abridged:
as §2
For orientation: In flow cytometry, cells or beads pass a laser one at a time.

The nature of data set [5]: Cytotoxicity against BALB/c mouse splenocytes at 30 uM after 48 hrs by MTT assay. Particulars: read-out: INH. Type of data set: cell-based, Splenocyte. The procedure, abridged: (§3)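 BALB/c spleen single-cell suspension, erythrocytes depleted with Tris-buffered NH4Cl (0.155 M NH4Cl, 16.5 mM Tris, pH 7.2). Cells cultured in RPMI-1640 with 10% FBS and compound diluted from DMSO stock (0.1% DMSO in control). Medium-alone cells served as control. MTT (5 mg/mL) added 4 h before end of culture, then SDS/DMF lysis buffer (pH 7.2) for 6 h. Absorbance read at 570 nm and growth inhibition % calculated.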

Data set [6] deals with T-cell. The data set is described as follows: Immunosuppressive activity against concanavalin A-induced BALB/c mouse splenocytes assessed as T-cells activation at 1 uM after 24 hrs by FACS assay. The class given is functional. The procedure, abridged: as §2
Data set [7] has as its system Splenocyte. The experiment in a line: Immunosuppressive activity against concanavalin A-induced BALB/c mouse splenocytes assessed as inhibition of [3H]thymidine incorporation at 30 uM by liquid scintillation counting. Type of data set: functional. Background: Dividing cells build labelled thymidine or BrdU into new DNA.
For data set [8], the system named is Splenocyte. The data set is described as follows: Immunosuppressive activity against concanavalin A-induced BALB/c mouse splenocytes assessed as inhibition of [3H]thymidine incorporation at 1 uM by liquid scintillation counting. Type of data set: functional.
Data set [9] in a line: Immunosuppressive activity in BALB/c mouse splenocytes assessed as inhibition of concanavalin A-induced cell proliferation at 10 uM after 48 hrs by MTT assay. Type of data set: functional. Conditions: Splenocyte. The procedure, abridged:
as §1

Data set [10] relates to Splenocyte. The data set is described as follows: Immunosuppressive activity against concanavalin A-induced BALB/c mouse splenocytes assessed as inhibition of [3H]thymidine incorporation at 10 uM by liquid scintillation counting. The class given is functional.
Data set [11] can be described thus: Cytotoxicity against BALB/c mouse splenocytes at 100 uM after 48 hrs by MTT assay. Type of data set: cell-based, Splenocyte. Particulars: read-out: INH. Summed up: as §3
The test system of data set [12] is T-cell. The data set is described as follows: Immunosuppressive activity against concanavalin A-induced BALB/c mouse splenocytes assessed as T-cells activation at 30 uM after 24 hrs by FACS assay. Type of data set: functional. Summed up:
as §2

Data set [13] in a line: Cytotoxicity against BALB/c mouse splenocytes at 10 uM after 48 hrs by MTT assay. The class given is cell-based, Splenocyte. Conditions: read-out: INH. The procedure, abridged: as §3

One may read the inhibition as the relative decrease from the control value, in per cent. For the molecule `COc1cc(OC)c2c(OC(=O)c3ccccc3I)ccnc2c1`, the inhibition at 30 µM in data set [1] stood at 90.6%; in the data set with Splenocyte [7], 87.1%. Also, the inhibition at 100 µM in [2] came out at 93%. Further, the Activity with T-cell [3] amounted to 91.87%; with T-cell [4], 90.04%; in the data set on T-cell [6], 93.1%; with T-cell [12] it was 83.23%. The cytotoxicity at 48 h, 30 µM in data set [5] was 26.5%. Further, the inhibition at 1 µM in the data set on Splenocyte [8] was 8.2%. The values for the inhibition at 10 µM (in data set [9]; in the data set on Splenocyte [10]) were 63% and 47.5%, respectively. For the same molecule, in [11], the cytotoxicity at 48 h, 100 µM is 54.7%. In [13], the cytotoxicity at 48 h, 10 µM came out at 14.3%.

For `COc1cc(OC)c2c(OC(=O)c3ccccc3Cl)ccnc2c1`, the inhibition at 30 µM in data set [1] turned out to be 73.7%; with Splenocyte [7], 52%. The inhibition at 100 µM in data set [2] amounted to 89.8%. In addition, the Activity came to 92.8% with T-cell [3], 93.1% in the data set on T-cell [4], 95.63% in the data set with T-cell [6] and 90.86% in the data set with T-cell [12]. The cytotoxicity at 48 h, 30 µM in data set [5] was found to be 6.6%. Further, in the data set on Splenocyte [8], the inhibition at 1 µM came to 4.3%. The results for the inhibition at 10 µM (in [9]; in the data set on Splenocyte [10]) were 46.1% and 37.9%, respectively. Further, the cytotoxicity at 48 h, 100 µM in data set [11] worked out at 39.8%. The cytotoxicity at 48 h, 10 µM in [13] amounted to 2.9%.

With `COc1cc(OC)c2c(OC(=O)c3c(Cl)cccc3Cl)ccnc2c1`, the inhibition at 30 µM in data set [1] was determined as 94.6%; with Splenocyte [7] it was 99.2%. In addition, in data set [2], the inhibition at 100 µM amounted to 94.3%. Besides, the Activity was 88.8% in the data set with T-cell [3], 59.64% with T-cell [4], 92.96% with T-cell [6] and 19.41% in the data set with T-cell [12]. The cytotoxicity at 48 h, 30 µM in data set [5] stood at 52.7%. The inhibition at 1 µM with Splenocyte [8] came to 34.7%. In addition, the inhibition at 10 µM in [9] was 94%; in the data set with Splenocyte [10] it was 97.8%. For the same molecule, the cytotoxicity at 48 h, 100 µM in data set [11] was 83.4%. Besides, the cytotoxicity at 48 h, 10 µM in [13] was 10.9%.

Consider `COc1cc(OC)c2c(OC(=O)c3ccccc3OC)ccnc2c1`, for which the inhibition at 30 µM in data set [1] was 35.2%. In addition, the inhibition at 100 µM in [2] amounted to 85.3%. Also, in [5], the cytotoxicity at 48 h, 30 µM was 17.6%. In data set [9], the inhibition at 10 µM came out at 11.3%. The cytotoxicity at 48 h, 100 µM in data set [11] worked out at 47.9%. In data set [13], the cytotoxicity at 48 h, 10 µM stood at 10.3%.

As for `COc1cc(OC)c2c(OC(=O)c3ccccc3Br)ccnc2c1`, the inhibition at 30 µM in [1] worked out at 85.7%; in the data set on Splenocyte [7], 85.4%. The inhibition at 100 µM in data set [2] stood at 93.3%. The Activity in the data set with T-cell [3] was 93.23%; in the data set on T-cell [4], 93.63%; in the data set with T-cell [6] it was 94.92%; with T-cell [12] it was 86.21%. In addition, the cytotoxicity at 48 h, 30 µM in data set [5] was 22.5%. In the data set on Splenocyte [8], the inhibition at 1 µM turned out to be 4.8%. The inhibition at 10 µM in data set [9] is 51.2%; in the data set on Splenocyte [10], 42%. Moreover, the cytotoxicity at 48 h, 100 µM in data set [11] was 29.2%. Also, the cytotoxicity at 48 h, 10 µM in [13] came out at 9.8%.

As to `COc1cc(OC)c2c(OC(=O)c3ccccc3F)ccnc2c1`, in data set [1], the inhibition at 30 µM was 14.3%. In addition, in [2], the inhibition at 100 µM came out at 31%. For the same molecule, the cytotoxicity at 48 h, 30 µM in data set [5] is 12.8%. The inhibition at 10 µM in data set [9] came out at 9.3%. Besides, in data set [11], the cytotoxicity at 48 h, 100 µM came out at 19.5%. For the same molecule, in [13], the cytotoxicity at 48 h, 10 µM was determined as 7.7%.

As to `COc1ccc(C(=O)Oc2ccnc3cc(OC)cc(OC)c23)cc1`, in data set [1], the inhibition at 30 µM stood at 11%. Besides, the inhibition at 100 µM in data set [2] came to 17.7%. Moreover, in data set [5], the cytotoxicity at 48 h, 30 µM turned out to be 11.3%. For the same molecule, the inhibition at 10 µM in data set [9] turned out to be 7.8%. Further, in data set [11], the cytotoxicity at 48 h, 100 µM stood at 13.4%. In addition, the cytotoxicity at 48 h, 10 µM in data set [13] worked out at 8.2%.
